Measurements taken from ChEMBL document CHEMBL3580541, “Mebamamides A and B, Cyclic Lipopeptides Isolated from the Green Alga Derbesia marina” (J Nat Prod, 2015).
Calls of active or inactive are those of the source. The calls are words filed in the database; no cut-off is given here.

Key:
[1] = test system: HL-60; experiment: Induction of cell adhesion in human HL60 cells at 100 uM measured upto 72 hrs by hemocytometry; format: functional, cell-based
In short: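 HL60 cells were seeded at 1 × 10^5 cells/well in 200 μL medium and given 100 μM compound; TPA at 16 nM served as comparator. Both fractions were counted by hemocytometer. Means ± SD of quadruplicate determinations.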

[2] = test system: HeLa; experiment: Cytotoxicity against human HeLa cells after 72 hrs by Trypan blue dye exclusion assay; format: functional, cell-based; details: in the assay text read “MTT assay” for “Trypan blue dye exclusion assay”
In short: (§1)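 MTT read-out of proliferation. HeLa cells were grown in supplemented DMEM with 10% heat-inactivated FBS, seeded at 2 × 10^4 cells/well and cultured overnight. HL60 cells were grown in supplemented RPMI with 10% FBS and seeded at 1 × 10^5 cells/well. Compounds were added at 0.1−100 μM and incubated 72 h at 37 °C, 5% CO2.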

[3] = test system: HL-60; experiment: Cytotoxicity against human HL60 cells after 72 hrs by Trypan blue dye exclusion assay; format: functional, cell-based; details: HL-60, 72 h, in the assay text read “MTT assay” for “Trypan blue dye exclusion assay”; in short: as §1
[4] = test system: HL-60; experiment: Induction of human HL60 cell phagocytotic activity at 16 nM after 48 hrs by trypan based fluorescent microscopy; format: functional
In short: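 HL60 cells were seeded at 2 × 10^4 cells/well. FITC-conjugated latex beads and agent were added together, with TPA at 16 nM as the reference, and cells were incubated for 48 h. Uptake was assessed by fluorescence microscopy using a commercial phagocytosis kit run per the manufacturer's protocol.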

[5] = test system: HL-60; experiment: Induction of human HL60 cell differentiation into macrophages at 16 nM after 72 hrs by May-Giemsa staining based microscopy; format: functional
In short: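 HL60 cells were grown in RPMI with 10% heat-inactivated FBS, penicillin/streptomycin, amphotericin and L-glutamine at 37 °C in 5% CO2. They were seeded at 2 × 10^4 cells/well and treated for 72 h. Cells were washed once in PBS, stained with May–Giemsa, and examined by light microscopy for macrophage-like morphology.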

[6] = test system: HL-60; experiment: Cytotoxicity against human HL60 cells at 100 uM after 72 hrs by Trypan blue dye exclusion assay; format: functional, cell-based
In short: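 HL60 cells were seeded at 1 × 10^5 cells/well in 24-well plates and exposed to 100 μM compound for 72 h. They were then stained with 0.8 mg/mL trypan blue. Viability was determined by counting stained (dead) cells.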

[7] = test system: HL-60; experiment: Induction of human HL60 cell phagocytotic activity at 100 uM after 48 hrs by trypan based fluorescent microscopy; format: functional
In short: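 Phagocytosis was run with a commercial kit. HL60 cells were seeded at 2 × 10^4 cells/well in 200 μL medium, given 20 μL FITC-conjugated latex bead suspension plus 100 μM compound or 16 nM TPA, incubated 48 h and examined by fluorescence microscopy.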

[8] = test system: HL-60; experiment: Induction of human HL60 cell differentiation into macrophages at 100 uM after 72 hrs by May-Giemsa staining based microscopy; format: functional
In short: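 Differentiation was judged by morphology. HL60 cells were seeded at 2 × 10^4 cells/well in 200 μL medium, treated 72 h with 100 μM compound or 16 nM TPA, washed once in PBS, stained with May−Giemsa and examined by light microscopy.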

[9] = test system: HeLa; experiment: Cytotoxicity against human HeLa cells at 100 uM after 72 hrs by Trypan blue dye exclusion assay; format: functional, cell-based; details: in the assay text read “MTT assay” for “Trypan blue dye exclusion assay”; in short: as §1

Structure (SMILES)	Activity [1]	IC50 [2] [µM]	IC50 [3] [µM]	Activity [4]	Activity [5]	growth inhibition (GI) [6]	Activity [7]	Activity [8]	growth inhibition (GI) [9]
CC(=O)O[C@@H](CCCC[C@@H](O)CC(=O)N[C@H](CO)C(=O)N[C@@H](CC(C)C)C(=O)N1CCC[C@H]1C(=O)N[C@H](C)C(=O)N[C@@H]1C(=O)N[C@H](Cc2ccccc2)C(=O)N2CCC[C@H]2C(=O)N[C@H](CC(C)C)C(=O)N[C@@H](C(C)C)C(=O)O[C@@H]1C)C(C)C	inactive	48	19						
CCCCCCCCCCCCCC(=O)O[C@@H]1[C@@H](C)[C@@]2(O)[C@@H](C=C(CO)C[C@]3(O)C(=O)C(C)=C[C@@H]23)[C@@H]2C(C)(C)[C@]12OC(C)=O				Active	Active				
CC(C)C[C@H](NC(=O)[C@@H](CO)NC(=O)C[C@H](O)CCCC[C@H](O)C(C)C)C(=O)N1CCC[C@H]1C(=O)N[C@H](C)C(=O)N[C@@H]1C(=O)N[C@H](Cc2ccccc2)C(=O)N2CCC[C@H]2C(=O)N[C@H](CC(C)C)C(=O)N[C@@H](C(C)C)C(=O)O[C@@H]1C	Active					inactive	Active	Active	inactive
